We go through 2 compounds from PMC9942236 (Science translational medicine, 2023).

The test system of one assay is HA-Ras cells. Description: Cell viability of transformed astrocytes expressing HRAS G12V. Format: cell-based, human. The note with it: read-out: EC50 (cell viability), 1% serum, 96h. A digest of the protocol: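 Human astrocytes immortalized with E6/E7/hTERT and transformed by HRAS G12V expression were treated with test compound in 1% serum for 96 h, then viability was measured. At least three independent biological replicates; experiments repeated at least three times; mean ± SD.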

Assay [1] deals with 83 GSC orthotopic brain tumors. Description: Orthotopic 83 GSC mouse model: tumor growth and survival. Format: in vivo. The note with it: 83-bearing mice; YTX-7739 30mg/kg, TMZ 10mg/kg, IP.
For another assay, the system named is M120. Description: Short-term cell viability of recurrent GSC line M120. Format: cell-based, human. To be noted: YTX-7739 at 10 μM, TMZ 50–100μM.
The test system of assay [2] is MGG8 orthotopic brain tumors. Put plainly: Orthotopic MGG8 GSC mouse model: tumor growth and survival. The class given is in vivo. The note with it: MGG8-bearing mice; YTX-7739 30 mg/kg, TMZ 5mg/kg, IP. A digest of the protocol: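 Fluc-expressing MGG8 GSCs (1–5 × 10⁴) implanted into left forebrain of male/female athymic nude mice; treatment began once tumors bioluminescence-detected (D-luciferin 150 mg/kg IP). Groups (n=8): vehicle (0.5% methylcellulose + 0.2% Tween80 in saline), test compound 30 mg/kg, TMZ 5 mg/kg (in 5% dextrose), or combination, IP. Tumor growth by bioluminescence; Kaplan-Meier survival, two-sided log-rank test; study ended at six months.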

In the case of `Cc1nnc(-c2ccc(N3CCC(Oc4cc(F)ccc4Cl)CC3)nn2)o1` [CAY10566], in the assay on HA-Ras cells, the concentration for a half-maximal effect (EC50) amounted to 18.6 nM.
On to `Cn1nnc2c(C(N)=O)ncn2c1=O` [TMZ, Temozolomide], for which, in assay [1], the median survival is reported as 32 days and the tumor growth result is recorded as “initially delayed tumor growth”. Also, the short-term cell viability result in the assay with M120 was “ineffective”. In assay [2], the survival is 106.5 days and the “survival percentage at six months after tumor implantation” value worked out at 25%.
